Source: PubChem BioAssay
S1P4 agonist – agonists of human S1P4 receptor; S1P4-expressing cell line, agonist reporter assay; activation, % at 4.98 µM; hit rate 0.35% among 220,000; AID 1509; in the data active means activation above about 11%;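 further: 0% = DMSO vehicle and 100% = reference agonist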
Target sequence (O95977 whole entry, looked up): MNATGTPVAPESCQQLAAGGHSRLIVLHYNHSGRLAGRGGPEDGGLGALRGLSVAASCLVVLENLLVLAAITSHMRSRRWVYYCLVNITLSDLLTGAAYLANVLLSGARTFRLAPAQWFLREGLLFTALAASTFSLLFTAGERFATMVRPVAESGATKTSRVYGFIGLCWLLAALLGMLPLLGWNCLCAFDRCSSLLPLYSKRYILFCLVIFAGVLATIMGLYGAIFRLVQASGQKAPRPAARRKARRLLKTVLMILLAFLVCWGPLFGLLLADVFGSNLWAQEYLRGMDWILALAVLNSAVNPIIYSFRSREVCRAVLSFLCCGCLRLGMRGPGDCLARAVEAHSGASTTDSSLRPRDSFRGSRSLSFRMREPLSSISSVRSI
NPY-Y1 antag – NPY-Y1 (human) receptor antagonism | inhibition, % at 3.6 µM | P25929 | AID 1040 | HEK293-CNG Y1 cells, membrane potential fluorescence; NPY at EC95, then isoproterenol | hit rate 1% among 200,000;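 active means inhibition above the campaign mean inhibition of all tested compounds plus 3 SD, cut at about 20% in these data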;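 further: 0% = DMSO wells given NPY plus isoproterenol and 100% = isoproterenol alone without NPY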
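Test system – HEK293 Y1/CNG channel cell line · Also added – NPY agonist 25 nM, then isoproterenol 1 µM plus Ro 20-1724 25 µM · Compound dosing – one concentration, 3.6 µM, in 0.4% DMSO · Schedule – compound incubation 1 h at room temperature, readout 45 min post-stimulation · Technique – fluorescence, membrane potential probe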
NPY-Y2 PAM-ag – potentiators or agonists of human neuropeptide Y receptor Y2. P49146. cells expressing NPY-Y2, potentiator/agonist read-out. activation, % at 3.6 µM. hit rate 0.45% among 220,000; in the data active means activation above about 27%;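 further: cells stimulated with NPY near EC25 plus isoproterenol at EC100; 0% = vehicle plus submaximal agonist and 100% = vehicle plus saturating agonist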
S1P4 antag – antagonists of human S1P4 receptor; O95977; hit rate 0.26% among 220,000; inhibition, % at 4.98 µM; S1P4-expressing cells, antagonist mode, reporter read-out; in the data active means inhibition above about 29%;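 further: 0% = wells stimulated with agonist and 100% = vehicle wells without agonist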
NPY-Y1 PAM-ag – human NPY-Y1 potentiation or agonism, primary screen. P25929. NPY-Y1 expressing cells, potentiator/agonist activation. activation, % at 3.6 µM. hit rate 0.37% among 220,000; in the data active means activation above about 33%, passing the limit was not always enough;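 further: cells stimulated with NPY at EC10 then isoproterenol at EC100; 0% = low agonist plus stimulus and 100% = saturating agonist plus stimulus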
NPY Y2 blocker – antagonists of human neuropeptide Y receptor Y2. hit rate 0.99% among 140,000. P49146. NPY-Y2 expressing cells, antagonist mode. inhibition, % at 2.7 µM;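 further: 0% = vehicle with agonist challenge and 100% = reference antagonist with challenge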
NPY-Y1 ant conf – human NPY-Y1 antagonism, confirmation; shares compounds with NPY-Y1 antag; HEK293-CNG NPY-Y1, membrane potential fluorescence, cAMP; NPY challenge against isoproterenol-raised cAMP; inhibition, % at 3.6 µM; hit rate 21% among 1,200; in the data active means inhibition above about 20%;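 further: 0% = vehicle with agonist plus stimulus and 100% = stimulus alone without agonist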
NPY2 antag ctr – counter-screen for NPY-Y1 antagonists: human NPY-Y2 antagonism; shares compounds with NPY-Y1 antag; hit rate 28% among 1,200; HEK293 NPY-Y2 CNG membrane potential fluorescence; cells given NPY, then isoproterenol; inhibition, % at 3.6 µM;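 further: 0% = DMSO with agonist challenge and 100% = reference antagonist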
Numbers without * were called inactive; . = not tested or not shown. A selection: hits, their analogues and other compounds. The true share with any hit is near 2.4%. Unless noted, no stated cut-off is given here; in the data, active means inhibition above about 17%; inactive means the rest.

SMILES | S1P4 agonist | NPY-Y1 antag | NPY-Y2 PAM-ag | S1P4 antag | NPY-Y1 PAM-ag | NPY Y2 blocker | NPY-Y1 ant conf | NPY2 antag ctr
CCN(CC)CCNCc1cc(Cl)ccc1OCc1ccccc1F | 0 | 24* | 4 | -4 | -22 | . | 12 | 14
OC(CNCc1ccc(F)cc1)(c1ccccc1)c1ccc(F)cc1 (configuration not stated) | 0 | 9 | -1 | 13 | -8 | 9 | . | .
COc1ccc(N=Nc2nc(-c3ccccc3)c(-c3ccccc3)[nH]2)cc1 | 1 | -7 | 25 | -13 | 8 | -4 | . | .
Oc1cc2ccccc2cc1-c1n[nH]c(=S)o1 | 1 | 40* | -29 | -6 | -26 | 15 | 19 | 14
Cc1noc(C)c1COC(=O)CNC(=O)c1ccc(Cl)cc1 | 1 | -5 | 3 | 6 | -10 | . | . | .
COc1ccc(C(=O)/C(C#N)=N/Nc2cccc([N+](=O)[O-])c2)cc1 | 2 | 26* | -5 | -29 | -15 | . | 29* | 17
O=c1ncn(-c2ccccc2C(F)(F)F)c2ncccc12 | 1 | -3 | 12 | -11 | -8 | 2 | . | .
Cc1cccc(OCc2n(CC(=O)OC3CC(C)CCC3C(C)C)c3ccccc3[n+]2C)c1 (configuration not stated) | 1 | 28* | -25 | -1 | -49 | . | 24* | 39*
Cc1onc(-c2c(F)cccc2Cl)c1C(=O)N1C=CC(C(F)(F)Cl)=NCC1 | 0 | -3 | 14 | -14 | 10 | 0 | . | .
CCC(C)(C(=O)NC1CCCCC1)N(Cc1ccco1)C(=O)c1cnccn1 (configuration not stated) | 1 | 11 | -17 | 11 | -15 | 8 | . | .
COc1ccc(OC)c(CNCCNC(=O)c2ccco2)c1 | -1 | -3 | -5 | 4 | 22 | 0 | . | .
CC(=O)c1ccc(NC(=S)NC2CCCC(C)C2C)cc1 (configuration not stated) | 0 | -10 | 15 | 3 | 15 | . | . | .
Cc1ccc(C)c(N(C(=O)c2nsc(Cl)c2Cl)C(C(=O)NC2CCCC2)c2ccc(O)cc2)c1 (configuration not stated) | 1 | 3 | 1 | -17 | -16 | 2 | . | .
COc1ccc(-n2nc(C(=O)c3cccs3)cc(-c3nc4ccccc4[nH]3)c2=N)cc1 | 3 | -8 | 28 | -27 | 33 | -1 | . | .
CCOC(=O)c1sc(NC(=O)CSc2nncn2C)nc1C | -1 | -1 | 2 | -4 | -4 | . | . | .
COc1ccc(-n2c(C)cc(C(=O)COc3ccc(C)nc3[N+](=O)[O-])c2C)cc1 | 3 | 1 | -1 | -7 | -19 | 3 | . | .
O=C(/C=C/c1ccc(Cl)cc1)NCCSc1ccccc1 | 0 | 29* | -19 | -3 | -39 | 5 | 20* | 43*
c1ccc(CN2CCN(c3nc(-c4ccccc4)nc(-n4ccnc4)n3)CC2)cc1 | 1 | 40* | -31 | 7 | -116 | 16 | 24* | 23*
Cn1c(-c2ccc3c(c2)OCO3)cnc1NCc1cccc(Cl)c1 | 1 | 34* | -18 | 10 | -6 | 10 | 12 | 12
O=C(OCc1cn(-c2ccc(Cl)cc2)nn1)c1ccccc1 | 1 | 21* | -14 | 1 | -27 | 8 | 10 | 12
COc1ccccc1CNC(=O)c1c(N)n(CCCN2CCOCC2)c2nc3ccccc3nc12 | 8 | 23* | -5 | -3 | -12 | 14 | 9 | 7
CCN1CCc2c(C#N)c(NCc3ccccc3)nc(N(CC)CC)c2C1 | 1 | 34* | -21 | 9 | -38 | 13 | 11 | 28*
COc1ccc(C(C(=O)NC2CCCC2)N(CCN(C)C)C(=O)c2snc(C(N)=O)c2N)cc1 (configuration not stated) | 1 | 3 | 8 | 7 | 4 | 2 | . | .
COc1ccc(C(NC(=O)C(C)(C)C)NC(=O)C(C)(C)C)cc1 | 2 | 4 | -3 | -15 | 1 | 2 | . | .
CCOC(=O)N1CCC(Nc2nc3ccccc3n3nnnc23)CC1 | 1 | 2 | 4 | -15 | -3 | 4 | . | .
SMILES | S1P4 agonist | NPY-Y1 antag | NPY-Y2 PAM-ag | S1P4 antag | NPY-Y1 PAM-ag | NPY Y2 blocker | NPY-Y1 ant conf | NPY2 antag ctr
CN1CCN(c2nc(-c3cccnc3)nc3scc(-c4ccccc4)c23)CC1 | 1 | 28* | -23 | -28 | -38 | . | 7 | 13
COc1ccc(CN2C(=O)c3ccccc3C2C(=O)NC2CCCCCC2)c(OC)c1 (configuration not stated) | -2 | 24* | -5 | -11 | -15 | . | 4 | 6
O=C(O)c1cc([N+](=O)[O-])ccc1N1CCCCC1 | 0 | 2 | -13 | -30 | -34 | 0 | . | .
CC(=O)CSc1nnc(-c2ccc3c(c2)OCO3)o1 | -2 | 21* | -21 | -6 | -31 | 7 | 7 | 6
CCCCCc1c(C)nc(Nc2ccc(F)cc2)[nH]c1=O | 0 | -2 | -2 | -12 | 2 | 0 | . | .
O=C(O)CSc1nc(-c2ccccc2)nc2c1oc1ccccc12 | 2 | 23* | -13 | 4 | 10 | 9 | 5 | 7
Clc1ccc(-c2nnc3c4ccccc4nc(N4CCOCC4)n23)cc1Cl | 0 | 21* | -9 | -1 | -17 | 10 | 6 | 8
O=C(COC(=O)CCC(=O)c1ccc2c(c1)OCCO2)NCc1ccc2c(c1)OCO2 | -2 | 21* | -12 | -10 | -28 | 7 | 12 | 9
CCN(CC)CCN(C(=O)Cn1nnc(-c2ccc(C)o2)n1)C(C(=O)NC(C)(C)C)c1cccs1 (configuration not stated) | 2 | 45* | -53 | 3 | -60 | . | 21* | 34*
CCC(=O)Nc1c2c(nn1-c1ccc(F)cc1)CS(=O)C2 (configuration not stated) | 0 | 2 | -7 | -26 | 9 | 2 | . | .
CCC(=O)N(CCC(Cc1ccccc1)c1ccc2c(c1)OCO2)Cc1ccccc1F (configuration not stated) | 1 | 47* | -7 | -10 | -18 | 16 | 19 | 12
CCN1/C(=C/c2sc(-c3ccccc3C)c[n+]2C)Sc2ccccc21 | 1 | 40* | 21 | -9 | -10 | . | 28* | 15
COc1ccc(CCNS(=O)(=O)c2cccc(S(=O)(=O)N3CCCC3)c2)cc1OC | 0 | -1 | 11 | -14 | -13 | 1 | . | .
O=C(Nc1cccc(Cl)c1)OCc1cn(-c2ccc(Cl)cc2)nn1 | 0 | 20* | 3 | 3 | 0 | 7 | 8 | 12
COc1ccc(-c2cc(C(F)(F)F)n3nc(C(=O)NCc4ccco4)cc3n2)cc1 | 4 | 24* | -16 | 8 | -34 | 3 | 6 | 6
O=C(NCc1ccco1)C1CCN(S(=O)(=O)c2ccc(-n3cnnn3)cc2)CC1 | 0 | 21* | 5 | 8 | -6 | 2 | 0 | 3
CN1CCN(c2ccccc2NC(=O)c2ccc(N3CCCC3)c([N+](=O)[O-])c2)CC1 | 2 | 11 | 9 | -11 | 2 | . | . | .
